Data on 31 molecules can be found in ChEMBL document CHEMBL3792306, “Antichagasic and trichomonacidal activity of 1-substituted 2-benzyl-5-nitroindazolin-3-ones and 3-alkoxy-2-benzyl-5-nitro-2H-indazoles” (Eur J Med Chem, 2016).

Series [1] is described as follows: Selectivity index, ratio of LC50 for mouse L929 cells to IC50 for Trypanosoma cruzi CL-B5 lacZ epimastigotes […]. It is filed as toxicity, cell-based. The conditions noted are these: read-out: Ratio LC50/IC50. The method in brief: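 SI = LC50 (L929, 48 h resazurin) / epimastigote IC50. […] CPRG (200 µM final, 0.9% Triton X-100, pH 7.4) added for 3 h at 37 °C, A595 read. Triplicates, n = 3; IC50 from %EGI curves.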

A short description of series [2]: Cytotoxicity against mouse L929 cells after 48 hrs by resazurin assay. The class given is cell-based. The note with it: read-out: LC50. The method in brief:
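L929 fibroblasts, 15×10^3 cells/well in MEM, attached 3 h. Exposed to compounds for 48 h at 37 °C, 5% CO2. Resazurin (2 mM solution in PBS) added for 3 h; fluorescence read at 535/590 nm to give % cytotoxicity. Triplicate wells, three independent runs. LC50 taken from concentration vs %C curves, mean ± SD.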

Series [3] deals with Trypanosoma cruzi. Nature of the series: Antichagasic activity against Trypanosoma cruzi CL-B5 epimastigotes […] assessed as growth inhibition after 72 hrs by beta galactosidase reporter gene assay. It is filed as functional, organism-based. The method in brief:
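Then CPRG (200 µM final, pH 7.4) in Triton X-100 added for 3 h at 37 °C, A595 read. Triplicates, three independent runs; IC50 from dose–response of %growth inhibition, mean ± SD.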

In another series the test system is Trichomonas vaginalis. Nature of the series: Trichomonacidal activity against metronidazole-sensitive Trichomonas vaginalis JH31A#4 trophozoites after 24 hrs by resazurin dye based fluorescence assay. The class given is functional, organism-based. The note with it: JH31A#4, 24 h. The method in brief:
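Trophozoites in TYM with 10% FBS, 37 °C, 5% CO₂, seeded at 10⁵/mL in glass tubes. After 5 h, compounds added at 9.37–300 µM final (DMSO <0.2%). Viability read by resazurin fluorimetry after 24 h at 37 °C. Metronidazole 25 µM as reference. At least two runs in triplicate; IC50 with 95% limits by probit.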

Series [4] deals with Trypanosoma cruzi. Nature of the series: Antichagasic activity against Trypanosoma cruzi CL-B5 intracellular amastigotes in mouse L929 cells assessed as growth inhibition after 7 days by beta galactosidase reporter gene assay. The conditions noted are these: CL-B5, L929, 168 h. It is filed as functional, organism-based. Summed up: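 L929 fibroblasts (10,000/well, MEM) infected overnight at 33 °C, 5% CO₂ with CL-B5 lacZ tissue-culture trypomastigotes (1:6 cell:parasite). Washed, then 7 days with compound in fresh MEM. CPRG (400 µM final, pH 7.4) in 3% Triton X-100 for 3 h at 37 °C, A595. Triplicates; IC50 from %amastigote growth inhibition curves, mean ± SD.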

Series [5] can be described thus: Selectivity index, ratio of LC50 for mouse L929 cells to IC50 for Trypanosoma cruzi CL-B5 lacZ amastigotes in mouse L929 cells. The class given is toxicity, cell-based. The note with it: read-out: Ratio LC50/IC50. The method in brief:
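SI = LC50 (L929, 48 h resazurin) / amastigote IC50. Amastigotes: L929 cells (10,000/well, MEM) infected overnight at 33 °C with CL-B5 lacZ tissue-culture trypomastigotes (1:6 cell:parasite), washed, then exposed to compounds for 7 days. CPRG (400 µM final, 3% Triton X-100, pH 7.4) added for 3 h at 37 °C, A595 read. Triplicates; IC50 from %AGI curves. Assayed only when epimastigote SI warranted.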

Turning to `NC(=O)CCCn1c2ccc([N+](=O)[O-])cc2c(=O)n1Cc1ccccc1`, the selectivity ratio in series [1] is over 8.26. Moreover, the CC50 at 48 h in series [2] is over 256 µM. Further, the IC50 in the series on Trypanosoma cruzi [3] was 31 µM; in the series with Trichomonas vaginalis, 104 µM.

As to `C#CCn1c2ccc([N+](=O)[O-])cc2c(=O)n1Cc1ccccc1`, the selectivity ratio in series [1] was 18.1; in series [5], 64.7. Besides, the IC50 in the series on Trypanosoma cruzi [4] is 3.02 µM; in the series with Trypanosoma cruzi [3], 10.8 µM; in the series on Trichomonas vaginalis, 261 µM. In addition, the CC50 at 48 h in series [2] worked out at 195 µM.

For `NC(=O)C1Nc2ccc([N+](=O)[O-])cc2C(=O)N1Cc1ccccc1` (stereo not drawn), the CC50 at 48 h in series [2] was over 256 µM. The IC50 with Trypanosoma cruzi [3] is over 256 µM.

As for `CC(=O)OCCn1c2ccc([N+](=O)[O-])cc2c(=O)n1Cc1ccccc1`, the selectivity ratio in series [1] was over 47.1; in series [5], over 1024. The IC50 was determined as 0.25 µM with Trypanosoma cruzi [4], 5.43 µM in the series with Trypanosoma cruzi [3] and 266 µM in the series with Trichomonas vaginalis. Also, in series [2], the CC50 at 48 h is over 256 µM.

Turning to `CCOC(=O)n1c2ccc([N+](=O)[O-])cc2c(=O)n1Cc1ccccc1`, the selectivity ratio in series [1] came out at 2.49. The CC50 at 48 h in series [2] was 122 µM. Moreover, the results for the IC50 in the series with Trypanosoma cruzi [3] and in the series on Trichomonas vaginalis were 49 µM and 419 µM, respectively.

As for `O=[N+]([O-])c1ccc2nn(Cc3ccccc3)c(OCCOc3c4cc([N+](=O)[O-])ccc4nn3Cc3ccccc3)c2c1`, the CC50 at 48 h in series [2] was over 256 µM. In addition, the IC50 in the series with Trypanosoma cruzi [3] was over 256 µM.

Consider `COCCn1c2ccc([N+](=O)[O-])cc2c(=O)n1Cc1ccccc1`, for which the selectivity ratio in series [1] is over 39; in series [5], over 112. In addition, the IC50 with Trypanosoma cruzi [4] amounted to 2.29 µM; in the series with Trypanosoma cruzi [3] it was 6.56 µM; in the series on Trichomonas vaginalis it was 285 µM. In addition, the CC50 at 48 h in series [2] was over 256 µM.

In the case of `NC(=O)CN1c2ccc([N+](=O)[O-])cc2C(=O)N(Cc2ccccc2)C1C(N)=O` (stereo not drawn), in series [2], the CC50 at 48 h was over 256 µM. In addition, the IC50 with Trypanosoma cruzi [3] is over 256 µM.

On to `C=CCn1c2ccc([N+](=O)[O-])cc2c(=O)n1Cc1ccccc1`, for which the selectivity ratio was 45.9 in series [1] and 122 in series [5]. For the same molecule, the figures for the half-inhibitory concentration (IC50) in the series on Trypanosoma cruzi [4], in the series with Trypanosoma cruzi [3] and in the series with Trichomonas vaginalis were 1.58 µM, 4.19 µM and 359 µM, respectively. Further, in series [2], the CC50 at 48 h stood at 192 µM.

Take `CCOCCCn1c2ccc([N+](=O)[O-])cc2c(=O)n1Cc1ccccc1`: the selectivity ratio in series [1] is 25.9; in series [5], 51.5. The results for the IC50 with Trypanosoma cruzi [4], in the series on Trypanosoma cruzi [3] and in the series on Trichomonas vaginalis were 3.31 µM, 6.57 µM and 362 µM, respectively. Further, the CC50 at 48 h in series [2] worked out at 170 µM.

For the molecule `O=c1c2cc([N+](=O)[O-])ccc2n(CCCO)n1Cc1ccccc1`, the figures for the selectivity ratio in series [1] and in series [5] were over 152 and over 1024, respectively. For the same molecule, the IC50 in the series with Trypanosoma cruzi [4] was determined as 0.25 µM; in the series with Trypanosoma cruzi [3] it was 1.68 µM; in the series on Trichomonas vaginalis it was 128 µM. Also, the CC50 at 48 h in series [2] is over 256 µM.

As for `COc1c2cc([N+](=O)[O-])ccc2nn1C`, the IC50 in the series on Trichomonas vaginalis turned out to be 18.5 µM.

Regarding `N#CCn1c2ccc([N+](=O)[O-])cc2c(=O)n1Cc1ccccc1`, the selectivity ratio was over 21.9 in series [1] and over 73.1 in series [5]. For the same molecule, the results for the IC50 in the series on Trypanosoma cruzi [4] and in the series with Trypanosoma cruzi [3] were 3.5 µM and 11.7 µM, respectively. Moreover, the CC50 at 48 h in series [2] was over 256 µM.

On to `COC(=O)C1Nc2ccc([N+](=O)[O-])cc2C(=O)N1Cc1ccccc1` (stereo not drawn), for which, in series [1], the selectivity ratio is over 1.18. The CC50 at 48 h in series [2] was over 256 µM. Besides, the concentration for half-maximal inhibition (IC50) in the series with Trypanosoma cruzi [3] worked out at 216 µM.

Turning to `CCOC(=O)CCCn1c2ccc([N+](=O)[O-])cc2c(=O)n1Cc1ccccc1`, the selectivity ratio in series [1] is 7.01. The CC50 at 48 h in series [2] amounted to 78.1 µM. In addition, the IC50 turned out to be 11.1 µM with Trypanosoma cruzi [3] and 192 µM in the series with Trichomonas vaginalis.

In the case of `COC(=O)COc1c2cc([N+](=O)[O-])ccc2nn1Cc1ccccc1`, the selectivity ratio in series [1] was over 1.77. The CC50 at 48 h in series [2] was over 256 µM. The IC50 in the series on Trypanosoma cruzi [3] is 145 µM.

For `O=c1c2cc([N+](=O)[O-])ccc2n(CCCBr)n1Cc1ccccc1`, the selectivity ratio in series [1] was found to be 8.69. In addition, the CC50 at 48 h in series [2] came to 25.2 µM. The results for the IC50 with Trypanosoma cruzi [3] and with Trichomonas vaginalis were 2.9 µM and 80.2 µM, respectively.

Turning to `CC(=O)n1c2ccc([N+](=O)[O-])cc2c(=O)n1Cc1ccccc1`, in series [2], the CC50 at 48 h is over 256 µM. Also, the figures for the IC50 with Trypanosoma cruzi [3] and in the series with Trichomonas vaginalis were over 256 µM and 213 µM, respectively.

For the molecule `C=Cn1c2ccc([N+](=O)[O-])cc2c(=O)n1Cc1ccccc1`, the selectivity ratio stood at 58.4 in series [1] and 341 in series [5]. Also, the IC50 in the series on Trypanosoma cruzi [4] is 0.47 µM; in the series on Trypanosoma cruzi [3] it was 2.75 µM; in the series with Trichomonas vaginalis, 258 µM. Moreover, the CC50 at 48 h in series [2] was 160 µM.

`Cc1ccc(S(=O)(=O)n2c3ccc([N+](=O)[O-])cc3c(=O)n2Cc2ccccc2)cc1`: the selectivity ratio in series [1] is over 8.9. Moreover, the CC50 at 48 h in series [2] was over 256 µM. Also, the IC50 in the series with Trypanosoma cruzi [3] is 28.8 µM; with Trichomonas vaginalis, 151 µM.

Regarding `O=[N+]([O-])c1ccc2nn(Cc3ccccc3)c(OCCBr)c2c1`, the CC50 at 48 h in series [2] was over 256 µM. Also, the IC50 with Trypanosoma cruzi [3] is over 256 µM; in the series with Trichomonas vaginalis, 64.8 µM.

Consider `COC(=O)CN1c2ccc([N+](=O)[O-])cc2C(=O)N(Cc2ccccc2)C1C(=O)OC` (stereo not drawn), for which, in series [1], the selectivity ratio was under 0.8. For the same molecule, the CC50 at 48 h in series [2] worked out at 205 µM. Besides, the IC50 with Trypanosoma cruzi [3] was over 256 µM; in the series with Trichomonas vaginalis it was 58.2 µM.

Take `O=C(O)CCCn1c2ccc([N+](=O)[O-])cc2c(=O)n1Cc1ccccc1`: in series [2], the CC50 at 48 h is over 256 µM. For the same molecule, the IC50 with Trypanosoma cruzi [3] was over 256 µM.

As for `CNC(=O)CCCn1c2ccc([N+](=O)[O-])cc2c(=O)n1Cc1ccccc1`, the selectivity ratio is over 19.3 in series [1] and over 171 in series [5]. Moreover, the IC50 in the series with Trypanosoma cruzi [4] is 1.5 µM; with Trypanosoma cruzi [3] it was 13.3 µM; with Trichomonas vaginalis, 182 µM. Besides, the CC50 at 48 h in series [2] was over 256 µM.

On to `O=C(O)CCn1c2ccc([N+](=O)[O-])cc2c(=O)n1Cc1ccccc1`, for which the CC50 at 48 h in series [2] was over 256 µM. Further, the IC50 in the series on Trypanosoma cruzi [3] is over 256 µM.

On to `O=C(OCc1ccccc1)n1c2ccc([N+](=O)[O-])cc2c(=O)n1Cc1ccccc1`, for which, in series [1], the selectivity ratio is 1.97. For the same molecule, in series [2], the CC50 at 48 h stood at 86.1 µM. Also, the IC50 with Trypanosoma cruzi [3] was 43.6 µM; with Trichomonas vaginalis it was 589 µM.

As for `COCCOc1c2cc([N+](=O)[O-])ccc2nn1Cc1ccccc1`, in series [2], the CC50 at 48 h is over 256 µM. Also, the IC50 with Trypanosoma cruzi [3] is over 256 µM; in the series on Trichomonas vaginalis it was 107 µM.

Consider `COC(=O)CCn1c2ccc([N+](=O)[O-])cc2c(=O)n1Cc1ccccc1`, for which the results for the selectivity ratio in series [1] and in series [5] were over 27.9 and over 87.4, respectively. For the same molecule, the IC50 in the series on Trypanosoma cruzi [4] came out at 2.93 µM; in the series on Trypanosoma cruzi [3], 9.19 µM; with Trichomonas vaginalis it was 376 µM. Also, in series [2], the CC50 at 48 h is over 256 µM.

As to `COC(=O)Cn1c2ccc([N+](=O)[O-])cc2c(=O)n1Cc1ccccc1`, the selectivity ratio in series [1] turned out to be 4.92. Besides, in series [2], the CC50 at 48 h was found to be 129 µM. The IC50 with Trypanosoma cruzi [3] worked out at 26.2 µM; in the series on Trichomonas vaginalis, 535 µM.

For `O=c1c2cc([N+](=O)[O-])ccc2n(CCOc2c3cc([N+](=O)[O-])ccc3nn2Cc2ccccc2)n1Cc1ccccc1`, the CC50 at 48 h in series [2] was over 256 µM. In addition, in the series on Trypanosoma cruzi [3], the IC50 was over 256 µM.

For the molecule `O=C(c1ccccc1)n1c2ccc([N+](=O)[O-])cc2c(=O)n1Cc1ccccc1`, in series [1], the selectivity ratio is under 0.57. The CC50 at 48 h in series [2] stood at 146 µM. The figures for the IC50 in the series with Trypanosoma cruzi [3] and with Trichomonas vaginalis were over 256 µM and 197 µM, respectively.
